The series can be described thus: Plasma triptorelin concentration. Type of series: in vivo, Chinese children. Conditions: human, im, 15 mg, SD. The method, boiled down: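 Children with CPP (age-limited, ≥20 kg) received 15 mg of the test compound's pamoate salt (delivering 11.25 mg) by intramuscular injection into the upper outer buttock on day 1 and months 3, 6 and 9. Sparse plasma sampling was done pre-dose, 4 h post-injection on day 1, at month 3 (pre-dose) and at month 6. Concentrations were measured by validated LC-MS/MS and reported as means.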

Each structure is given as a SMILES string.

Compound `CC(C)C[C@H](NC(=O)[C@@H](Cc1c[nH]c2ccccc12)NC(=O)[C@H](Cc1ccc(O)cc1)NC(=O)[C@H](CO)NC(=O)[C@H](Cc1c[nH]c2ccccc12)NC(=O)[C@H](Cc1c[nH]cn1)NC(=O)[C@@H]1CCC(=O)N1)C(=O)N[C@@H](CCCNC(=N)N)C(=O)N1CCC[C@H]1C(=O)NCC(N)=O` [triptorelin] yielded a level at 4 h of 47.6 ± 23.9 ng/mL.
